Only some compounds are listed: those with a hit (about 3% of all), similar ones and a draw of the others.
TRPC4 agonist: activators of mouse TRPC4 channel, primary screen, Fluo4 calcium, HEK293 TRPC4beta/mu-opioid cells. Short transient receptor potential channel 4 (Mus musculus), Q9QUQ5. Fluo4 calcium fluorescence; hits give high values. B-score at 10 µM. 310,000 tested, 0.49% active. AID 2237, 2010;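 active means B-score above 5 SD of library B-scores, and initial fluorescence ratio not above library mean plus 5 SD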;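 further: positive B-score marks a calcium rise read as TRPC4 activation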
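Incubation: 45 min room-temperature Fluo4 loading, 110 s read / System: HEK293 cells stably co-expressing mouse TRPC4beta and mu-opioid receptor / Signal: Fluo4 fluorescence, kinetic / Control set: buffer (low) and maximal DAMGO (high) / Measure: integrated baseline-normalised fluorescence ratio, converted to per-well B score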
TRPC4 block: inhibitors of mouse TRPC4 channel, primary screen, Fluo4 calcium, HEK293 TRPC4beta/mu-opioid cells. Short transient receptor potential channel 4 (Mus musculus), Q9QUQ5. DAMGO-evoked Fluo4 calcium flux; hits give low values. B-score at 10 µM. 300,000 tested, 0.39% active. AID 2247, 2010;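 active means B-score over 3 SD under the library average, no early fluorescence shift, positive overall ratio signal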
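Assay system: HEK293 cells with stable TRPC4beta plus mu-opioid receptor expression. Dosing: single dose. Measured by: Fluo4 Ca2+ flux fluorescence. Also added: DAMGO in two steps, submaximal then maximal. Read-out: B score from integrated Fluo4 fluorescence ratio.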
TRPC6 activator: mouse TRPC6 channel activators, primary screen, cell-based, HEK293, membrane potential dye. Short transient receptor potential channel 6 (Mus musculus), Q61143. HEK293-TRPC6 membrane potential dye fluorescence; hits give high values. B-score at 10 µM. 310,000 tested, 0.13% active;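 active means B-score of the integrated fluorescence ratio above library mean plus 3 SD, and starting fluorescence ratio within library mean plus 5 SD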;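 further: higher score means more depolarization so channel activation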
Target sequence (Q61143 whole entry, looked up): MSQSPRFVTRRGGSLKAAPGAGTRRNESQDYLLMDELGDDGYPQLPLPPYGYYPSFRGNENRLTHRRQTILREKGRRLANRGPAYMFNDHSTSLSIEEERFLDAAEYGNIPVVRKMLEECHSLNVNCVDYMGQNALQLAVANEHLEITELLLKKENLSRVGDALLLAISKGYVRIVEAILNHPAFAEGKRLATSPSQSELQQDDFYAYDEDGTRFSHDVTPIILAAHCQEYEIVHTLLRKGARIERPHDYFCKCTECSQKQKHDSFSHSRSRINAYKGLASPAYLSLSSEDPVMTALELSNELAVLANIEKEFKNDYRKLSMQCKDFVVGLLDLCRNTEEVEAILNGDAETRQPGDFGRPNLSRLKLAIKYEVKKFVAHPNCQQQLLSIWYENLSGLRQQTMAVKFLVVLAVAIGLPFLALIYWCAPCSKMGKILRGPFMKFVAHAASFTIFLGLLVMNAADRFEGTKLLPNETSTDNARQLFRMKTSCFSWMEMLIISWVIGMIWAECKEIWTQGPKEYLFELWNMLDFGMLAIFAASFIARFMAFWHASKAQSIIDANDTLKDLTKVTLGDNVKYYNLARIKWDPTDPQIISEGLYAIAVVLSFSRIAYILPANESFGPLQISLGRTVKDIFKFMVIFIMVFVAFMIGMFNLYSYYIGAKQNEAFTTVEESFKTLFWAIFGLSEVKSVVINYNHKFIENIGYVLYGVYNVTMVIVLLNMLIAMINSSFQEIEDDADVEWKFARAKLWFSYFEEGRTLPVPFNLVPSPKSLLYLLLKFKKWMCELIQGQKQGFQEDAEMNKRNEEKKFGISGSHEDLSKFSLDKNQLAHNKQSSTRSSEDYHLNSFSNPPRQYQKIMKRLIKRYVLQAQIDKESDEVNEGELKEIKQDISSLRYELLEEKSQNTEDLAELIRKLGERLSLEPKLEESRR
Kir21 inh: inhibitors of mouse Kir2.1 inward-rectifier potassium channel; Inward rectifier potassium channel 2 (Mus musculus), P35561; HEK293-Kir2.1, FluxOR thallium flux fluorescence; hits give low values; B-score at 10 µM; 310,000 tested, 0.85% active; AID 1672, 2009;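 active means fluorescence ratio B-score at or below minus 3 SD of library scores, with starting-brightness B-score within 2 SD, cut at about -4.2 in these data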;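 further: channel flux triggered by added potassium and thallium sulfate stimulus; B-score of peak minus minimum fluorescence over baseline after thallium stimulus; more negative B-score means stronger Kir2.1 block with less thallium influx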
TRPC4 potent: positive allosteric modulators of TRPC4, primary screen, cell-based, mouse TRPC4beta, HEK293 mu-opioid, Fluo-4 calcium | DAMGO EC20, Fluo-4 Ca2+ flux; hits give high values | B-score at 10 µM | 310,000 tested, 0.42% active | AID 2227, 2009;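 active means B-score of calcium response area above 5 SD of library B-scores, with initial fluorescence ratio within 5 SD of library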;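 further: B-score of integrated fluorescence ratio over time as area under calcium response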
TRPC6 inh: mouse TRPC6 channel inhibitors, primary screen, cell-based, HEK293, membrane potential dye; Short transient receptor potential channel 6 (Mus musculus), Q61143; ACh-evoked depolarization; hits give low values; B-score at 10 µM; 310,000 tested, 1.1% active; AID 2553, 2010;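 active means B-score under library mean minus 3 SD, initial fluorescence not abnormally high, positive integrated signal ratio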;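 further: B-score derived from integrated fluorescence ratio over the kinetic read; more negative B-score means stronger inhibition of depolarization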
Numbers without * were called inactive; i = inactive.

SMILES	TRPC4 agonist	TRPC4 block	TRPC6 activator	Kir21 inh	TRPC4 potent	TRPC6 inh
CCC(=O)N(CCC(Cc1ccccc1)c1ccco1)Cc1ccco1 (stereo unspecified)	i	i	i	-12*	i	i
Cc1ccc2c(c1)N(CC(=O)N1CCN(C3CCCCC3)CC1)C(=O)CO2	i	i	i	-0.71	10*	i
CN(CCOc1ccccc1)C(=O)C1CCC(=O)N(CCc2ccc(Cl)cc2)C1 (stereo unspecified)	i	i	i	-2.2	i	i
COC(=O)c1ccc(NC(=O)CC2C(=O)N(c3ccc(C)cc3)C(=O)N2CC(C)C)cc1 (stereo unspecified)	i	i	i	-0.26	i	i
CN1CCN(NC(=O)CSc2ccc(Cl)cc2Cl)CC1	i	i	i	-0.25	i	i
CC(C)(C)C1CCc2c(sc(NC(=O)C3CC=CCC3C(=O)O)c2C#N)C1 (stereo unspecified)	i	-6*	i	0.31	i	i
CNc1cc(N2CCN(S(=O)(=O)N(C)C)CC2)ccc1[N+](=O)[O-]	i	i	i	-0.55	i	i
NC(=O)COc1ccc2oc(-c3ccccc3)cc(=O)c2c1	i	i	i	-0.68	i	i
CC1(C)CC(=O)C2=C(C1)OC(N)=C([N+](=O)[O-])C2c1cccs1 (stereo unspecified)	i	i	i	-1.2	i	i
CC1(c2nnc(-c3ccncc3)o2)CC(c2ccccc2)=NO1 (stereo unspecified)	i	i	i	-0.04	i	i
CN(CCCNC(=O)CCCOc1cc(=O)n(C)c2ccccc12)Cc1ccccc1	i	i	i	0.57	19*	i
COc1ccc(CNCc2cc3c(cc2[N+](=O)[O-])OCO3)cc1	i	i	i	0.56	i	-5.3*
CC(C)(CO)NCc1c(OCc2ccc(Cl)cc2)ccc2ccccc12	i	i	i	-2.9	i	-6.7*
CCNCc1ccc(OCc2ccccc2F)c(OC)c1	i	i	i	-0.67	i	i
CCN(CC)CCNC(=O)c1cc2c(-c3cccc(OC)c3)nn(C)c2s1	i	i	i	-0.12	17*	i
O=C(C[n+]1cccc(CNC(=O)c2ccc(OC(F)F)cc2)c1)Nc1ccc(SC(F)F)cc1	i	-7*	i	-0.55	i	i
CCOC(=O)C1(Cc2cccc(OC)c2)CCN(Cc2cnc(SC)nc2)CC1	i	-5*	i	-0.94	i	i
C/C=C(\C)CN1CCC(n2nccc2NC(=O)CCOc2ccccc2)CC1	i	i	i	-1.6	i	i
CC1CC(C)CN(CCCNC(=O)Cn2cccc2C(=O)c2ccccc2)C1 (stereo unspecified)	105*	i	i	0.08	i	i
CC(=O)Nc1cccc(NC(C)=C(C#N)C#N)c1	i	i	i	0.42	i	i
O=C(c1cccc(Cl)c1)C1CCCN(C(=O)c2ccc3c(c2)OCO3)C1 (stereo unspecified)	i	i	i	-4.8*	i	i
CCOc1ccc(CCNC(=O)COC(=O)CCC(=O)c2cccs2)cc1OCC	i	i	i	-5.3*	i	i
COc1ccc(N2CC(C(=O)N[C@@H](CC(C)C)C(=O)NC3CCCC3)CC2=O)cc1 (stereo partly specified)	i	i	i	0.02	i	i
Cc1ccccc1N(C(=O)c1snc(C(N)=O)c1N)C(C(=O)NC1CCCC1)c1ccco1 (stereo unspecified)	i	-8*	i	0.72	i	i
CN1CCN(C(=O)C23CC4CC(C)(CC(C)(C4)C2)C3)CC1	i	-6*	i	-1.2	i	i
SMILES	TRPC4 agonist	TRPC4 block	TRPC6 activator	Kir21 inh	TRPC4 potent	TRPC6 inh
CCOC(=O)N1CCN(S(=O)(=O)c2ccc(C(=O)N(CCCN(C)C)c3nc4ccc(Cl)cc4s3)cc2)CC1	i	i	i	-0.94	i	i
O=C(CSc1ccc2ccccc2c1)N1CCN(c2ccc(O)cc2)CC1	i	i	i	-4.2*	i	i
COc1cccc(CC(=O)Nc2ccccc2N2CCCC2)c1	i	i	i	-6.7*	i	i
CN1CCN(CCOc2cccc(Cl)c2)CC1	i	i	i	3.5	14*	i
O=c1oc2ccc(Cl)cc2cc1-c1ccccc1	i	i	i	0.01	i	i
CCCCc1cc(O)c(CCCC)c(O)c1	65*	i	i	-1.3	11*	i
COc1cc(Cl)cc2c1Sc1ccccc1/C2=C/CCN(C)C	i	i	i	-13*	i	i
CC(C)CCN1CCN(Cc2ccsc2)CC1CCO (stereo unspecified)	i	-8*	i	0.02	i	i
COc1cc(CNCc2cccs2)ccc1OCc1cccs1	i	i	i	-5*	i	i
Cc1cccc(-c2nnc(SCC(=O)C(C)(C)C)n2C)c1	i	i	i	0.88	i	i
Cn1cc(CN2CCC(CO)(CCCc3ccccc3)CC2)c(-c2ccccc2)n1	i	i	i	-0.97	i	i
CCCCc1c(O)nc(SCC(=O)Nc2cccc3ccccc23)n(-c2ccccc2OC)c1=O	i	-5*	i	-1.8	i	i
CCc1ccc2[nH]c(=O)c(C(c3nnnn3Cc3ccc(OC)cc3)N3CCOCC3)cc2c1 (stereo unspecified)	i	i	i	1.7	i	i
O=C(CSc1ncccc1C(=O)O)Nc1ccc2c(c1)OCCO2	i	i	i	-0.01	i	i
CC(=O)n1cc([C@H]2C=C(C(=O)NCc3ccccc3)O[C@@H](OCc3ccc(CO)cc3)C2)c2ccccc21	244*	i	i	0.02	i	i
CCOc1ccc(C(=O)Nc2ccccc2N2CCN(C(=O)c3ccccc3)CC2)cc1[N+](=O)[O-]	i	i	i	0.24	i	i

Screening data as filed in PubChem.
